The text below walks through data of ChEMBL document CHEMBL4715813, “Allicin-inspired pyridyl disulfides as antimicrobial agents for multidrug-resistant Staphylococcus aureus” (Eur J Med Chem, 2018).

Some results are limits rather than exact numbers.

Usually MBC stands for the lowest tested concentration that kills the bacteria rather than only halting them. As a reminder, the IC50 is the concentration that inhibits the measured activity by half.

The subject of assay [1] is Enterobacter cloacae. Nature of the assay: Antibacterial activity against Enterobacter cloacae ATCC 23355 assessed as zone of inhibition by disc diffusion method. In kind it is functional. (In agar diffusion tests the substance spreads into inoculated agar from a disc or well.)
Assay [2] deals with Staphylococcus epidermidis. Put plainly: Antibacterial activity against Staphylococcus epidermidis ATCC 14990 assessed as zone of inhibition by disc diffusion method. In kind it is functional.
Assay [3] relates to Pseudomonas aeruginosa. Nature of the assay: Antibacterial activity against Pseudomonas aeruginosa ATCC 15422 assessed as zone of inhibition by disc diffusion method. The assay is classed as functional.
The test system of assay [4] is Staphylococcus aureus. Put plainly: Bactericidal activity against methicillin-susceptible Staphylococcus aureus ATCC 25923 assessed as bacterial killing incubated for over night. The assay is classed as functional. In outline: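 5 μL from each well was spotted on agar and incubated overnight. MBC was taken as the lowest concentration with no visible growth.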
For assay [5], the system named is Staphylococcus aureus. Nature of the assay: Antibiofilm activity against methicillin-resistant Staphylococcus aureus assessed as disruption of preformed biofilm at 1 to 5 times of MIC incubated for 20 hrs by crystal violet staining based assay. In kind it is functional, organism-based.
The test system of assay [6] is HepG2. Nature of the assay: Cytotoxicity against human HepG2 cells assessed as reduction in cell viability after 72 hrs by MTT assay. The assay is classed as cell-based. The settings on record: HepG2, 72 h. The essentials: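 MTT viability: MDA-MB-231 and HepG2 cells (kept in DMEM with 10% FBS) were seeded at 5000/well and allowed to adhere overnight. They were exposed to 0.001–100 μM for 72 h, then given MTT 1 mg/mL in PBS pH 7.4 for 2 h. Formazan was dissolved in DMSO and A570 read. IC50 was taken from dose-response curves.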
For orientation: Formazan colour is commonly taken as a measure of viable cells.

With `CCCCCCCCSSc1ccccn1`, the “diameter of the inhibition zone (DIZ)” value in assay [1] turned out to be 0 mm; in assay [2], 46 mm; in assay [3] it was 0 mm. Besides, the MBC in assay [4] was more than 50 µM. Also, in assay [5], the Activity entry is “Dose-dependent effect”. Also, the IC50 in assay [6] was not below 100 µM.
